Assays:
HT-1080 = experiment: Cytotoxicity against human HT1080 cells by MTT assay; type: functional; conditions: read-out: ED50 (the source's name)
In short: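 Human HT-1080 fibrosarcoma cells kept in Eagle's minimum essential medium with 10% fetal calf serum, 0.1% NaHCO3 and 2 mM glutamine. Viability with and without test agents was read by standard MTT assay, and ED50 was reported. 5-Fluorouracil and curcumin served as positive controls.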

[1] = Cytotoxicity against mouse 26-L5 cells by MTT assay; type: functional; conditions: read-out: ED50 (the source's name)
In short: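 Murine colon 26-L5 carcinoma cells grown in RPMI-1640 with 10% fetal calf serum, 0.1% NaHCO3 and 2 mM glutamine. MTT assay compared viability in the presence and absence of agents, giving ED50 values. Positive controls were 5-fluorouracil and curcumin.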

Compound | EC50 (HT-1080; Homo sapiens, HT-1080) | EC50 ([1]; Mus musculus) | EC50 (HT-1080) | EC50 [1]
COc1cc2c(c3c1C(=O)CC(c1ccc(O)cc1)O3)[C@H](C[C@@H](O)CCc1ccc(O)cc1)C[C@H](c1ccc(O)cc1)O2 (mixture of isomers) | 10.1 µM | 42.1 µM | – | –
COc1cc2c(c3c1C(=O)CC(c1ccc(O)cc1)O3)[C@@H]1C[C@H](CCc3ccc(O)cc3)O[C@H](c3ccc(O)cc3)[C@H]1[C@H](c1ccc(O)cc1)O2 (mixture of isomers) [CALYXIN J] | – | – | 0.32 µM | 13.7 µM
COc1cc(O)c([C@@H]2C[C@H](CCc3ccc(O)cc3)O[C@H](c3ccc(O)cc3)C2)c2c1C(=O)CC(c1ccc(O)cc1)O2 (stereo in doubt; 3) [CALYXIN K] | 5.09 µM | – | – | 7.73 µM
COc1cc(O)c([C@@H]2C[C@H](CCc3ccc(O)cc3)O[C@H](c3ccc(O)cc3)C2)c2c1C(=O)CC(c1ccc(O)cc1)O2 (stereo in doubt; 4) [CALYXIN K] | – | – | 4.75 µM | 33 µM
COc1cc2c(c3c1C(=O)CC(c1ccc(O)cc1)O3)[C@@H]1C[C@H](CCc3ccc(O)cc3)O[C@H](c3ccc(O)cc3)[C@H]1[C@H](c1ccc(O)cc1)O2 (stereo in doubt; 7) [CALYXIN J] | – | 23.2 µM | 8.19 µM | –
COc1cc2c(c3c1C(=O)CC(c1ccc(O)cc1)O3)[C@@H]1C[C@H](CCc3ccc(O)cc3)O[C@@H]1O2 (stereo in doubt; 12) [NEOCALYXIN A] | 10.7 µM | > 100 µM | – | –
COc1cc2c(c3c1C(=O)CC(c1ccc(O)cc1)O3)[C@@H]1C[C@H](CCc3ccc(O)cc3)O[C@@H]1O2 (stereo in doubt; 13) [NEOCALYXIN A] | – | – | 20.2 µM | 78 µM
COc1cc(O)c([C@@H]2C[C@H](CCc3ccc(O)cc3)O[C@H](c3ccc(O)cc3)C2)c(O)c1C(=O)/C=C/c1ccc(O)cc1 [CALYXIN B] | 10.4 µM | 10.4 µM | – | –
COc1cc(O)c(C(/C=C/c2ccc(O)cc2)C[C@@H](O)CCc2ccc(O)cc2)c2c1C(=O)CC(c1ccc(O)cc1)O2 (some centres not stated) [CALYXIN E] | 21.7 µM | 98.1 µM | – | –
COc1cc(O)c([C@@H]2C[C@H](CCc3ccc(O)cc3)O[C@@H](c3ccc(O)cc3)C2)c2c1C(=O)CC(c1ccc(O)cc1)O2 (some centres not stated) [CALYXIN G] | 25.9 µM | 42.2 µM | – | –
COc1cc(O)c2c(c1C(=O)/C=C/c1ccc(O)cc1)O[C@@H](c1ccc(O)cc1)[C@@H]1[C@@H](c3ccc(O)cc3)O[C@@H](CCc3ccc(O)cc3)C[C@@H]21 [CALYXIN I] | 9.08 µM | 8.39 µM | – | –
COc1cc(O)c2c(c1C(=O)/C=C/c1ccc(O)cc1)O[C@@H](c1ccc(O)cc1)C[C@H]2C[C@@H](O)CCc1ccc(O)cc1 [CALYXIN L] | 44.3 µM | 28.2 µM | – | –
COc1cc(/C=C/C(=O)CC(=O)/C=C/c2ccc(O)c(OC)c2)ccc1O [CURCUMIN] | 23.4 µM | 23.2 µM | – | –
COc1cc(O)c([C@@H]2C[C@H](CCc3ccc(O)cc3)O[C@@H](c3ccc(O)cc3)C2)c(O)c1C(=O)/C=C/c1ccc(O)cc1 [EPICALYXIN F] | 1.71 µM | 0.89 µM | – | –
COc1cc(O)c2c(c1C(=O)/C=C/c1ccc(O)cc1)O[C@H](c1ccc(O)cc1)[C@@H]1[C@@H](c3ccc(O)cc3)O[C@@H](CCc3ccc(O)cc3)C[C@@H]21 [EPICALYXIN I] | 5.88 µM | 12.1 µM | – | –
O=c1[nH]cc(F)c(=O)[nH]1 [FLUOROURACIL] | 8 µM | 0.53 µM | – | –

Reference: ChEMBL document CHEMBL1155709, “Eleven novel diarylheptanoids and two unusual diarylheptanoid derivatives from the seeds of Alpinia blepharocalyx” (2001)
